An excerpt weighted towards active compounds, which were near 1.9% of everything screened.
CR mimetic SO – caloric restriction mimetics inhibiting age-related superoxide in yeast; S. cerevisiae aged cells, superoxide DHE fluorescence; active compounds read low; AID 2690; 0.18% of 330,000 active; superoxide response (% of plate mean), % at 10 µM;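 active means superoxide response under a set limit, about three screen SD below normal, cut at about 65% in these data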;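 further: yeast aged for seven days with compound at 30 °C before DHE staining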
beta cell repl – inducers of beta-cell replication in MIN6 cells. MIN6 cells proliferation, ATPlite luminescence, 48 h; cells starved in 0.2% serum; 100% = growth in 10% serum. proliferation, % at 10 µM. 0.29% of 330,000 active. AID 2380;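 active means compounds whose signal lies at least 3.5 SD above the mean of all wells on their plate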
UCH37 inh – blocks the human deubiquitinase UCH37; purified proteasome/UCH37, Ub-AMC cleavage fluorescence; inhibition, % (no concentration beside the values); 0.33% of 330,000 active;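 active means mean inhibition over replicate wells above about 20%, limit read from the data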
Target sequence (Q9Y5K5 whole entry, looked up): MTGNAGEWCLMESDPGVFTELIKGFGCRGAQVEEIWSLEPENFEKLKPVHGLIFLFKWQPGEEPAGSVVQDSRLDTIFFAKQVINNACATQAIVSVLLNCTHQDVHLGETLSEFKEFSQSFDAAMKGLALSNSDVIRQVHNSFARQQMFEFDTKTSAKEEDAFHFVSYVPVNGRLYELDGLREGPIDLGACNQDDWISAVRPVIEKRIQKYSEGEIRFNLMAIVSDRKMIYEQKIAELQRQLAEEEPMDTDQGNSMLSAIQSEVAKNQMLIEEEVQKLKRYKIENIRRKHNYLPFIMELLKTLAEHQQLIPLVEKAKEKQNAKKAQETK
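assay system = human UCH37 enzyme supplied as purified proteasome complex | amount = proteasome at 0.15 nM in the dispensed enzyme solution | schedule = 30 min compound-proteasome preincubation then 25 min substrate reaction, room temperature | measured by = fluorescence, ex 355 nm, em 460 nm | benchmarks = no-proteasome wells (full inhibition) and compound-free wells (no inhibition)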
Rce1 inh – inhibitors of yeast Ras-converting enzyme | 0.27% of 290,000 active | yeast membranes, quenched prenylated peptide cleavage fluorescence | calls only | Q03530 | AID 2563;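 active means fall in fluorescence gain of 50% or more versus controls, with final raw signal at or below 3038400; inconclusive means same 50% fall but final raw signal above 3038400; inactive means fall in fluorescence gain under 50%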
Target sequence (Q03530 whole entry, looked up): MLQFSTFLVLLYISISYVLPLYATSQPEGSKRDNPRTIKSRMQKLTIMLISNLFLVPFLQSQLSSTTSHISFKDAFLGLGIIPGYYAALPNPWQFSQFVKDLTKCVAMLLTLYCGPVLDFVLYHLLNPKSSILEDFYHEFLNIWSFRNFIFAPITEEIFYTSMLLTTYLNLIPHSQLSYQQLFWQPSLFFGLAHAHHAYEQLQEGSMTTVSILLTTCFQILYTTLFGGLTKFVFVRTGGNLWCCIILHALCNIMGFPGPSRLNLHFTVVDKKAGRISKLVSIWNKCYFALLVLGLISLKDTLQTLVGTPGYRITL
PG9 binder – small molecules binding HIV-1 gp120 antibody PG9; TR-FRET gp120-PG9 antibody binding; inhibition, % at 6.7 µM; 0.43% of 360,000 active; AID 624416; in the data active means inhibition above about 8.5%
NR1D1 modulator – modulates human Rev-erb alpha binding to DNA | Rev-erbα–FITC-DNA binding, fluorescence polarization, 90 min | activity, % at 10 µM | 0.79% of 370,000 active;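 active means activity above about 14%, limit read from the data; passing the limit was not always enough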
NR1D1 mod conf – Rev-erb alpha (human) modulation, hit confirmation; activation, % at 25 µM; shares compounds with NR1D1 modulator; Rev-erb alpha FITC-DNA binding, fluorescence polarization, 90 min; 61% of 3,000 active; AID 1259319;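 active means activation at or above a set limit, or at least 3 SD above the negative control mean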
RORg DNA counter – affects RORgamma DNA binding in a Rev-erb alpha counter-screen. shares compounds with NR1D1 modulator. purified RORgamma protein-FITC-DNA binding, fluorescence polarization. IC50, µM. 8% of 910 active;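 active means Compounds whose fitted half-maximal concentration for disrupting protein-DNA binding is below 10 micromolar; the record names Rev-erb in its text, so the target is in doubt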
Large screens that a line does not name were inactive (follow-up assays come after a bar, where shown); ! = a repeat was not active.

Nc1nc(SCC(=O)Nc2ccccc2)nc2nc3c(cc12)CCCC3	none
CCOC(=O)c1sc(NN=Cc2ccc(N(C)C)cc2)nc1C	none (no result: CR mimetic SO, beta cell repl, Rce1 inh, PG9 binder, NR1D1 modulator)
CCc1c(C(=O)Nc2ccc(OC)cc2)[nH]c(C)c1C(C)=O	none
COc1ccccc1CNc1nc2cc(-c3sccc3C)sc2c(=O)n1C	NR1D1 modulator 29 (no result: CR mimetic SO, beta cell repl, UCH37 inh, Rce1 inh) | NR1D1 mod conf 20
COc1ccccc1NC(=O)CSc1ncnc2c1oc1ccccc12	none (no result: Rce1 inh)
COc1cc(OC)cc(-c2c(C#Cc3ccsc3)c3cc(-c4ccc5c(c4)OCO5)ccc3n2C)c1	NR1D1 modulator 26 (no result: Rce1 inh) | NR1D1 mod conf 26
COc1ccc2c(/C=C/c3cc[n+](C)cc3)c[nH]c2c1	NR1D1 modulator 46 | NR1D1 mod conf 31 | RORg DNA counter inactive
O=C(COc1ccc2ccccc2c1)NNC(=O)Cc1ccccc1	NR1D1 modulator 35 (no result: beta cell repl) | NR1D1 mod conf 29
Cc1ccnc(N2CCC(C(=O)Nc3ccc(Oc4ccccc4)cc3)CC2)n1	NR1D1 modulator 24 (no result: UCH37 inh) | NR1D1 mod conf inactive
CCOC(=O)c1sc(NC(=S)NC(=O)c2ccc(OC)cc2)nc1C	NR1D1 modulator 83 | NR1D1 mod conf 65 | RORg DNA counter inactive
CCCCCCn1cc(C(=O)O)c(=O)c2cc(F)c(N3CCN(C(=O)OCC)CC3)cc21	NR1D1 modulator 31 | NR1D1 mod conf inactive
COc1ccc(-c2csc(/C(C#N)=C\c3ccc(OC)c([N+](=O)[O-])c3)n2)cc1	none
O=c1cc(-c2ccccc2Cl)oc2c(NS(=O)(=O)c3cccs3)ccc(O)c12	NR1D1 modulator 27 | NR1D1 mod conf 33 | RORg DNA counter inactive
COc1ccc(-c2c(C#Cc3ccsc3)c3cc(-c4ccc5c(c4)OCCO5)ccc3n2C)cc1	NR1D1 modulator 54 (no result: Rce1 inh) | NR1D1 mod conf 77 | RORg DNA counter 3.4
O=C(CC=NOCc1ccccc1F)c1cnc(-c2ccc(Cl)cc2)s1	none (no result: CR mimetic SO, beta cell repl, Rce1 inh, PG9 binder, NR1D1 modulator)
Cn1cc(C(=O)NC2CCCCCC2)c(=O)c2cc(S(=O)(=O)N3CCCC3)ccc21	NR1D1 modulator 32 | NR1D1 mod conf 18
O=C(CSc1nnc(-c2ccccc2O)o1)Oc1ccc(OCc2ccccc2)cc1	NR1D1 modulator 36 | NR1D1 mod conf inactive
COc1cc(C=NNC(=O)CNC(=O)c2cccs2)ccc1O	none (no result: CR mimetic SO, beta cell repl, Rce1 inh, PG9 binder, NR1D1 modulator)
COc1ccc2oc(C)c(C(=O)c3ccc([N+](=O)[O-])cc3)c2c1	none
Cc1ccc(S(=O)(=O)Oc2cccc(C=Nn3cnnc3)c2)cc1	none (no result: CR mimetic SO, beta cell repl, Rce1 inh, PG9 binder, NR1D1 modulator)
Cc1noc(C)c1C(=O)Nc1nc(-c2cc(F)ccc2F)cs1	none (no result: CR mimetic SO, Rce1 inh)
CCC(c1ccc(O)cc1)C(CC)c1ccc(O)cc1 (stereo not given)	NR1D1 modulator 34! (no result: Rce1 inh) | NR1D1 mod conf 41 | RORg DNA counter inactive
CCOC(=O)c1sc(=NC(=O)c2ccc(C)c(C)c2)n(C)c1C	none
COc1ccc(C(=O)NN=Cc2ccc3cccc(O)c3n2)cc1	none (no result: CR mimetic SO, beta cell repl, Rce1 inh, PG9 binder, NR1D1 modulator)
COc1ccc(CNC(=O)CSc2nnnn2C)cc1OC	NR1D1 modulator 31 | NR1D1 mod conf inactive
N#Cc1c(-c2ccccc2F)cc(C2CC2)nc1SCC(=O)c1cccs1	NR1D1 modulator 40 | NR1D1 mod conf 28
CCOC(=O)c1sc(=NC(=O)c2cccs2)n(C)c1C	NR1D1 modulator 31 | NR1D1 mod conf inactive
CC(=O)c1cc(NC(=O)c2ccc(Cl)cc2)c(=O)oc1/C=C/N(C)C	NR1D1 modulator 26 | NR1D1 mod conf 29
CSc1cc(-c2ccc(Cl)cc2)n(Cc2ccccc2)c(=O)c1C#N	NR1D1 modulator 32 | NR1D1 mod conf inactive
Cc1cc(=O)oc2cc(NC(=O)c3ccnn3C)ccc12	none (no result: PG9 binder, NR1D1 modulator)
COC(=O)CSc1nnc(-c2c[nH]c3ccccc23)o1	none
CN(C)c1ccc(C=NNC(=O)c2ccc(CN3CCOCC3)cc2)cc1Br	none (no result: CR mimetic SO, beta cell repl, Rce1 inh, PG9 binder, NR1D1 modulator)
CC(=O)c1ccc(N2CCN(C(=O)CCCn3c(=S)[nH]c4cc5c(cc4c3=O)OCO5)CC2)cc1	NR1D1 modulator 25 (no result: Rce1 inh) | NR1D1 mod conf inactive
CC(=O)NN=Cc1cc2c(cc1[N+](=O)[O-])OCO2	none (no result: CR mimetic SO, beta cell repl, Rce1 inh, PG9 binder, NR1D1 modulator)
CCOC(=O)NN=C(C)c1ccc(OC(F)F)cc1OC(F)F	none (no result: CR mimetic SO, beta cell repl, Rce1 inh, PG9 binder, NR1D1 modulator)
CCOC(=O)c1sc(Nc2nc(C)cc(C)n2)nc1C	none
O=C(Nc1nc(-c2cccs2)c(-c2cccs2)s1)C1CCCC1	NR1D1 modulator 80 (no result: CR mimetic SO, beta cell repl) | NR1D1 mod conf 114 | RORg DNA counter inactive
O=C(Nc1ccc(OC(F)(F)F)cc1)Oc1ccccc1N1CCOCC1	none
Cc1oc2c(C)c3oc(=O)c4c(c3cc2c1C)CCCC4	NR1D1 modulator 30 | NR1D1 mod conf inactive
Cc1cccc(NC(=O)Nc2cnccn2)c1C	NR1D1 modulator 18 | NR1D1 mod conf inactive
Cc1cccc(N2CCN(C(=O)CCCn3c(=S)[nH]c4cc5c(cc4c3=O)OCO5)CC2)c1C	NR1D1 modulator 24 | NR1D1 mod conf 20
COc1ccc(NC(=O)CC(C)=NNC(=O)c2cnccn2)c(OC)c1	none (no result: CR mimetic SO, beta cell repl, Rce1 inh, PG9 binder, NR1D1 modulator)
CCOC(=O)NN=Cc1cccc(OC)c1OC/C=C/c1ccccc1	none (no result: CR mimetic SO, beta cell repl, Rce1 inh, PG9 binder, NR1D1 modulator)
CCc1ccccc1N(C(=O)c1snc(C(N)=O)c1N)C(C(=O)NCC1CCCO1)c1ccc(C)o1 (stereo not given)	none

High-throughput results (PubChem BioAssay)
